Measurements gathered from unrelated publications.
Compare with care: the assays were run in different laboratories.
Cell line: MDA-MB-231
Observed: cell growth or viability

Structure (SMILES)	test	conditions	quantity	value
C[C@@H]1CC[C@@H]([C@@](C)(O)Cn2cnc3ccccc32)[C@H](OCc2ccccc2)C1	MTT	30 µM, 72 h	inhibition	80%
Cc1c(Cc2ccccc2)c(=O)oc2c(C)c(OCC(=O)NN=Cc3ccccc3)ccc12	MTT	62.5 µg/mL	viability	17.6%
O=C(C=Cc1ccccc1)Nc1cc(-c2ccnc(N3CCC(O)CC3)c2)ccn1	MTT	72 h	IC50	3 nM
COc1cc2c3c(n(CCCNC(C)C)c(=O)c2cc1OC)-c1nc2c(cc1C3=O)OCO2	MTS	72 h	IC50	644 nM
O=C(C=Cc1cccc(F)c1)Nc1cc(-c2ccnc(N3CCC(O)CC3)c2)ccn1	MTT	5 µM	inhibition	78.3%
COc1ccc(CNC[C@](O)(COCc2ccc(F)cc2)[C@@H]2CC[C@@H](C)C[C@H]2OCc2ccc(F)cc2)cc1	MTT	10 µM, 72 h	inhibition	99.6%
O=C(C=Cc1ccccc1)Nc1cccc(-c2ccnc(N3CCC(CO)CC3)c2)c1	MTT	5 µM	inhibition	67.4%
CCc1c(C)c2ccc(OCc3nnc(S)n3N)c(C)c2oc1=O	MTT	500 µg/mL	viability	2.85%
Cc1cccc(/C=C/C(=O)Nc2cccc(-c3ccnc(N4CCC(CO)CC4)c3)c2)c1	MTT	5 µM	inhibition	76.4%
CCc1c(C)c2ccc(OCC=Cc3ccccc3)c(C)c2oc1=O	MTT	1000 µg/mL	viability	2.75%
COc1ccc(COC[C@@](O)(CNCc2ccc(F)cc2)[C@@H]2CC[C@@H](C)C[C@H]2OCc2ccc(OC)cc2)cc1	MTT	30 µM, 72 h	inhibition	99.2%
Nc1ccccc1NC(=O)c1ccc(CNC(=O)OCc2cccnc2)cc1	MTT	48 h	IC50	2930 nM
CC(=NNC(=O)COc1ccc2c(C)c(Cc3ccccc3)c(=O)oc2c1C)c1ccc(Br)cc1	MTT	1000 µg/mL	viability	15.1%
COc1ccc(CNC[C@@](C)(O)[C@@H]2CC[C@@H](C)C[C@H]2OCc2ccccc2)cc1	MTT	30 µM, 72 h	inhibition	83.5%
CCOc1ccc2c(C)c(CC)c(=O)oc2c1C	MTT	1000 µg/mL	viability	2.44%
C[C@@H]1CC[C@@H]([C@](O)(CNCc2cccc3ccccc23)COCc2ccccc2)[C@H](OCc2ccccc2)C1	MTT	30 µM, 72 h	inhibition	98%
CC(C)CS(=O)(=O)NCc1cccc(-c2ccc3c(NC(=O)CC4CC4)n[nH]c3c2)c1	ATP luminescence	48 h	IC50	60000 nM
C=CC(=O)c1cccnc1Nc1cc(C(F)(F)F)ccc1OC	SRB	48 h	GI50	10500 nM
CCNC(=S)NNC(=O)COc1ccc2c(C)c(CC)c(=O)oc2c1C	MTT	125 µg/mL	viability	45%
COc1ccc(CNC[C@](O)(COCc2ccc(OC)cc2)[C@@H]2CC[C@@H](C)C[C@H]2OCc2ccc(OC)cc2)cc1	MTT	10 µM, 72 h	inhibition	96.8%
